Assay results taken from ChEMBL document CHEMBL1759958, “Disassembly of preformed amyloid beta fibrils by small organofluorine molecules” (Bioorg Med Chem Lett, 2011).
The source made the active and inactive calls. The rule behind the calls is not given here.

Tests used:
[1] = Induction of disassembly of preformed amyloid beta (1 to 40) fibrils assessed as decrease in fibril amount at 10:1 compound to amyloid beta ratio by thioflavin T fluorescence method
Procedure, shortened: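 Aβ1-40 fibrils were grown at 100 μM final in 10 mM HEPES/100 mM NaCl, pH 7.4, at 37°C with 77 rpm shaking until THT saturation. Compound was added from 0.15 M DMSO stock, vortexed and re-incubated under the same conditions, then sampled periodically into 5 μM ThT (glycine-NaOH, pH 8.5). Read at ex 430/em 484 nm, ThT background subtracted, normalized to Aβ-only control; 3–4 parallel runs, mean ± SD.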

[2] = Induction of disassembly of preformed amyloid beta (1 to 40) fibrils assessed as disaggregated fibrils at 10:1 compound to amyloid beta ratio for 4 days by fourier-transform infrared spectroscopy
Procedure, shortened: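 Preformed Aβ1-40 fibrils (100 μM, HEPES pH 7.4, grown at 37°C with 77 rpm shaking to THT saturation) were exposed to compound added from DMSO stock and re-incubated at 37°C with shaking. For FTIR, 20 μl aliquots were lyophilized and mixed with 0.2 g solid KBr.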

[3] = Induction of disassembly of preformed amyloid beta (1 to 40) fibrils assessed as disaggregated fibrils at 10:1 compound to amyloid beta ratio for 4 days by atomic force microscopy
Procedure, shortened: (§1)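 Synthetic Aβ1-40 dissolved in 100 mM NaOH, diluted to 100 μM in 10 mM HEPES (100 mM NaCl, 0.02% NaN3, pH 7.4), grown at 37°C with shaking (77 rpm) until ThT saturation. Compound added from 0.15 M DMSO stock at 10:1 molar ratio, vortexed 30 s, re-incubated 37°C shaking. Aliquots of 2-5 μL spotted on fresh mica for 30-60 s, water-rinsed, air-dried. Imaged by non-contact AFM.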

[4] = Induction of disassembly of preformed amyloid beta (1 to 40) fibrils assessed as disaggregated fibrils at 10:1 compound to amyloid beta ratio for 1 day by atomic force microscopy; procedure, shortened: as §1
[5] = Induction of disassembly of preformed amyloid beta (1 to 40) fibrils assessed as disaggregated fibrils at 10:1 compound to amyloid beta ratio by atomic force microscopy; details: TDE = time-dependent effect; procedure, shortened: as §1
[6] = Induction of disassembly of preformed amyloid beta (1 to 40) fibrils assessed as disaggregated fibrils at 10:1 compound to amyloid beta ratio for 6 days by atomic force microscopy; procedure, shortened: as §1

| SMILES | Activity [1] | Activity [2] | also measured |
| --- | --- | --- | --- |
| CCOC(=O)C(O)(c1c[nH]c2ccccc12)C(F)(F)F (racemic) | Active | – | – |
| CCOC(=O)C(O)(c1c(C)[nH]c2ccc(C(=O)OC)cc12)C(F)(F)F (racemic) | Active | Active | – |
| CCOC(=O)C(O)(c1c[nH]c2ccc(Cl)cc12)C(F)(F)F (racemic) | Active | Active | – |
| CCOC(=O)[C@@](O)(c1c[nH]c2ccc(Br)cc12)C(F)(F)F | Active | Active | – |
| CCOC(=O)[C@@](O)(c1c[nH]c2ccc(Cl)cc12)C(F)(F)F | Active | Active | Activity [3]: Active |
| COc1ccc2[nH]cc(CCNC(C)=O)c2c1 | Active | Active | – |
| CCOC(=O)C(O)(c1c[nH]c2ccc(Br)cc12)C(F)(F)F (racemic) | Active | Active | – |
| CCOC(=O)[C@@](O)(c1c[nH]c2ccc(I)cc12)C(F)(F)F | Active | Active | Activity [3]: Active |
| CCOC(=O)[C@](O)(c1c[nH]c2ccc(Br)cc12)C(F)(F)F | Active | Active | – |
| CCOC(=O)C(O)(c1c(C)n(C)c2ccccc12)C(F)(F)F (racemic) | Active | – | – |
| CCOC(=O)C(O)(c1c(C)[nH]c2ccc(C)cc12)C(F)(F)F (racemic) | Active | – | – |
| CCOC(=O)C(O)(c1c[nH]c2ccc(I)cc12)C(F)(F)F (racemic) | Active | – | – |
| CCOC(=O)[C@](O)(c1c[nH]c2ccc(I)cc12)C(F)(F)F | Active | Active | Activity [3]: Active; Activity [4]: Active; Activity [5]: tde; Activity [6]: Active |
| CCOC(=O)C(O)(c1c[nH]c2ccc(C)cc12)C(F)(F)F (racemic) | Active | – | – |
| CCOC(=O)[C@](O)(c1c[nH]c2ccc(Cl)cc12)C(F)(F)F | Active | Active | – |
| CCOC(=O)C(O)(c1c(C)[nH]c2ccc(OC)cc12)C(F)(F)F (racemic) | Active | – | – |
